Assay results collected from several papers.
Lines come from different studies, so protocols differ.
Target: Homeodomain-interacting protein kinase 2 (HIPK2, Homo sapiens, UniProt Q9H2X6)

Compound	effect on	action	method	tested at	measurement	result
COc1cccc(Nc2nc3cc(C(=O)O)ccc3c3cnccc23)c1	enzyme activity	inhibitor	radiometric	1 µM	remaining activity	2%
COc1cc2nccc(Oc3ccc(NC(=O)c4c5n(n(-c6ccc(F)cc6)c4=O)CCCC5)cc3)c2cc1OC	enzyme activity	inhibitor		0.1 µM	inhibition	10%
COc1cc2ncnc(Nc3ccc(Oc4ccccc4)c(C)c3C)c2cc1OC	enzyme activity	inhibitor		1 µM	inhibition	1%
COc1cc(-c2cc(-c3ccc(N4CCNCC4)cc3)cnc2C)cc(OC)c1OC	enzyme activity	inhibitor		1 µM	inhibition	2%
CCCCN(CCCC)C(=O)CN1C[C@H](c2cc(OC)c3c(c2)OCO3)[C@@H](C(=O)O)[C@@H]1CC(C)(C)CCC	cell-free assay		competition with immobilised ligand	1 µM	remaining binding	82.3%
COc1cccc(CCNc2nc3cc(C(=O)O)ccc3c3cnccc23)c1	enzyme activity	inhibitor	radiometric	1 µM	remaining activity	10%
CC(=O)N1CCC(c2ccc(C(=O)NC3=NCCN3)cc2C(F)(F)F)CC1	cell-free assay		competition with immobilised ligand	1 µM	remaining binding	100%
COc1cccc(CCNc2nc3cc(C(=O)O)ccc3c3cncnc23)c1	enzyme activity	inhibitor	radiometric	1 µM	remaining activity	22%
CCOc1cc(-c2nncn2C)ccc1Nc1ncc2cc(C)nc(NCC(C)(C)C)c2n1	enzyme activity	inhibitor	FRET	1 µM	inhibition	< 15%
Cc1ccc(Nc2nccc(N(C)c3ccc4c(C)n(C)nc4c3)n2)cc1S(N)(=O)=O	enzyme activity	inhibitor		10 µM	inhibition	21%
O=C(O)c1ccc2c(c1)nc(NCCc1cccc(Cl)c1)c1ncncc12	enzyme activity	inhibitor	radiometric	1 µM	remaining activity	36%
Cc1ccc(NC(=O)c2ccc(CN3CCN(C)CC3)cc2)cc1Nc1nc(-c2cccnc2)cs1	cell-free assay			0.5 µM	remaining signal	90.8%
COc1cc(-c2cn(C3CCc4c(F)cccc4N(CC(F)(F)F)C3=O)nn2)ccc1-n1cnc(C)c1 (stereo not drawn)	cell-free assay		competition with immobilised ligand	1 µM	remaining binding	100%
O=C1Nc2ccc(Cl)cc2C1=Cc1cc(Cl)c(O)c(Cl)c1	cell-free assay			0.5 µM	remaining signal	122%
O=C(O)c1ccc2c(c1)nc(NCCc1cccc(Cl)c1)c1ccncc12	enzyme activity	inhibitor	radiometric	1 µM	remaining activity	20%
Cc1c(NC(=O)c2cc(C(N)=O)nc3cc(F)ccc23)c(C(F)(F)F)nn1Cc1ccc(C#N)cc1	cell-free assay		competition with immobilised ligand	1 µM	remaining binding	83%
O=C(O)c1ccc2c(c1)nc(Nc1ccc3ccccc3c1)c1ccncc12	enzyme activity	inhibitor	radiometric	1 µM	remaining activity	4%
CN1CCN(c2cnc3c(C4CCN(C(=O)c5ccc(OC(F)(F)F)cc5N)CC4)ncnc3c2)CC1	cell-free assay		competition with immobilised ligand	1 µM	remaining binding	100%
Clc1ccc(Nc2nnc(Cc3ccncc3)c3ccccc23)cc1	cell-free assay			0.5 µM	remaining signal	101%
O=C(O)c1ccc2c(c1)nc(NCc1ccccc1)c1ncncc12	enzyme activity	inhibitor	radiometric	1 µM	remaining activity	39%
C[C@H](c1cccc(C#N)c1)n1cc(Cl)cc(C(N)=O)c1=N	cell-free assay		competition with immobilised ligand	1 µM	remaining binding	100%
N#Cc1cccc(Nc2nc3cc(C(=O)O)ccc3c3cnccc23)c1	enzyme activity	inhibitor	radiometric	1 µM	remaining activity	-1%
CCN(CC)CCNC(=O)c1c(C)[nH]c(/C=C2\C(=O)Nc3ccc(F)cc32)c1C	enzyme activity	inhibitor		0.3 µM	inhibition	20%
Cc1nc(N2CC[C@@H](O)C2)ncc1-c1cc(C(F)(F)F)cc2[nH]ncc12	binding		competition with immobilised ligand	1 µM	remaining binding	74%
COc1cc(/C=C/C(=O)CC(=O)/C=C/c2ccc(O)c(OC)c2)ccc1O	enzyme activity	inhibitor		1 µM	activity vs control	54%
NS(=O)(=O)c1cc(NC(=O)Cc2ccccc2)ccc1Oc1cccc(Cl)c1	cell-free assay		competition with immobilised ligand	1 µM	remaining binding	62%
Cc1ccc(NC(=O)c2ccc(C)c(C(F)(F)F)c2)cc1C#Cc1nn(C2CCC(O)CC2)c2ncnc(N)c12 (stereo not drawn)	cell-free assay			10 µM	remaining signal	99%
